A value given as a limit tells only on which side of the number the result lay.

Data set [1] can be described thus: Selectivity index, ratio of IC50 for african green monkey (Cercopithecus aethiops) Vero cells to IC50 for chloroquine-resistant Plasmodium falciparum W2. The data set is classed as toxicity, cell-based. The settings on record: read-out: Ratio IC50. The procedure, abridged:
(§1)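 Selectivity index is Vero cytotoxicity IC50 (Neutral Red, 48 h) divided by P. falciparum D6 or W2 IC50 (parasite LDH, 72 h).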

Data set [2] is described as follows: Selectivity index, ratio of IC50 for african green monkey (Cercopithecus aethiops) Vero cells to IC50 for chloroquine-sensitive Plasmodium falciparum D6. The data set is classed as toxicity, cell-based. The settings on record: read-out: Ratio IC50. Put shortly: as §1
In data set [3] the test system is Vero. Description: Cytotoxicity against african green monkey Vero cells upto 16.72 uM after 48 hrs by neutral red assay. Type of data set: cell-based. The settings on record: chlorocebus sabaeus. Put shortly: (§2)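 Vero monkey kidney cells seeded at 25,000 cells/well and grown 24 h, then exposed to samples at several concentrations for 48 h. Viable cells counted by Neutral Red uptake. IC50 taken from dose-response curves; doxorubicin run as positive control.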

Data set [4] deals with Plasmodium falciparum. As to the kind of experiment: Antimalarial activity after 72 hrs against chloroquine-sensitive Plasmodium falciparum D6 by Malstat LDH activity. Type of data set: functional, organism-based. The settings on record: D6, 72 h. Put shortly:
(§3)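 P. falciparum (D6 or W2) infected red cell suspension at 2% parasitemia and 2% hematocrit in RPMI 1640 with 10% human serum and amikacin, added to serially diluted samples. Incubated 72 h at 37 °C under 90% N2/5% O2/5% CO2. Parasite LDH read with Malstat reagent and NBT/PES, acetic acid stop, 650 nm. IC50 taken from dose-response curves; artemisinin and chloroquine run as controls.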

Data set [5] relates to Plasmodium falciparum. As to the kind of experiment: Antimalarial activity after 72 hrs against chloroquine-resistant Plasmodium falciparum W2 by Malstat LDH activity. The data set is classed as functional, organism-based. The settings on record: W2, 72 h. Put shortly:
as §3

The subject of another data set is SK-MEL. As to the kind of experiment: Cytotoxicity human SK-MEL cells upto 30 uM after 48 hrs by neutral red assay. The data set is classed as cell-based.
The next data set relates to SK-OV-3. As to the kind of experiment: Cytotoxicity human SKOV3 cells upto 30 uM after 48 hrs by neutral red assay. Type of data set: cell-based. The conditions noted are these: sk-ov-3, 48 h.
A further data set relates to KB. As to the kind of experiment: Cytotoxicity human KB cells upto 30 uM after 48 hrs by neutral red assay. Type of data set: cell-based.
Data set [6] in a line: Cytotoxicity pig LLC-PK11 cells upto 30 uM after 48 hrs by neutral red assay. The data set is classed as cell-based, Sus scrofa. The settings on record: llc-pk11, 48 h.
Data set [7] deals with Vero. Description: Cytotoxicity against african green monkey Vero cells upto 30 uM after 48 hrs by neutral red assay. The conditions noted are these: chlorocebus sabaeus. Type of data set: cell-based. Put shortly:
as §2

For the next data set, the system named is BT-549. Description: Cytotoxicity human BT549 cells upto 30 uM after 48 hrs by neutral red assay. The data set is classed as cell-based. The settings on record: bt-549, 48 h.

For `CC(C)(C)c1ccc(C2OOC(c3ccc(C(C)(C)C)cc3)OO2)cc1` (stereo not drawn), the selectivity ratio in data set [1] is above 3.4; in data set [2] it was above 6.1. In the data set on Vero [3], the Activity result is recorded as “Non-toxic”. The results for the IC50 in the data set on Plasmodium falciparum [4] and in the data set on Plasmodium falciparum [5] were 2190 nM and 3930 nM, respectively.

For `Cc1ccc(C2OOC(c3ccc(C(C)C)cc3)OO2)cc1` (stereo not drawn), the selectivity ratio in data set [1] is above 20.9; in data set [2], above 26.4. In addition, the Activity result in the data set with Vero [3] is reported as “Non-toxic”. Also, the IC50 in the data set with Plasmodium falciparum [4] was 590 nM; with Plasmodium falciparum [5], 770 nM.

Consider `CCCc1ccc(C2OOC(c3ccc(CCC)cc3)OO2)cc1` (stereo not drawn), for which the Activity result (with SK-MEL; in the data set with SK-OV-3; with KB; in [6]; with Vero [7]; with Vero [3]) was “Non-toxic” each time. For the same compound, the Activity result with BT-549 was “Non-toxic”. Also, the selectivity ratio is above 19 in [1] and above 23.8 in data set [2]. In addition, the values for the IC50 with Plasmodium falciparum [4] and with Plasmodium falciparum [5] were 610 nM and 760 nM, respectively.

In the case of `CCCCc1ccc(C2OOC(c3ccc(CCCC)cc3)OO2)cc1` (stereo not drawn), the selectivity ratio in data set [1] is above 2.8; in data set [2] it was above 3.7. In addition, in the data set on Vero [3], the Activity entry is reported as “Non-toxic”. Moreover, the IC50 in the data set on Plasmodium falciparum [4] is 3650 nM; with Plasmodium falciparum [5], 4770 nM.

Regarding `CCc1ccc(C2OOC(c3ccc(C)cc3)OO2)cc1` (stereo not drawn), the figures for the selectivity ratio in [1] and in data set [2] were above 36.7 and above 43.6, respectively. The Activity entry with Vero [3] is listed as “Non-toxic”. Besides, the values for the IC50 in the data set with Plasmodium falciparum [4] and in the data set on Plasmodium falciparum [5] were 380 nM and 450 nM, respectively.

Take `Cc1ccc(C2OOC(c3ccc(C(C)(C)C)cc3)OO2)cc1` (stereo not drawn): the selectivity ratio is above 19 in data set [1] and above 25.1 in data set [2]. In addition, the Activity result with Vero [3] is recorded as “Non-toxic”. In addition, the values for the IC50 in the data set on Plasmodium falciparum [4] and in the data set on Plasmodium falciparum [5] were 600 nM and 790 nM, respectively.

`COc1ccc(C2OOC(c3ccc(C)cc3)OO2)cc1` (stereo not drawn): the values for the selectivity ratio in data set [1] and in data set [2] were above 15.4 and above 21.6, respectively. Besides, in the data set on Vero [3], the Activity result was “Non-toxic”. Besides, the results for the IC50 in the data set with Plasmodium falciparum [4] and with Plasmodium falciparum [5] were 760 nM and 1080 nM, respectively.

For the compound `CC(C)c1ccc(C2OOC(c3ccc(C(C)C)cc3)OO2)cc1` (stereo not drawn), the Activity entry (in the data set on SK-MEL; in the data set with SK-OV-3; with KB; in data set [6]; in the data set on Vero [7]; with Vero [3]) was “Non-toxic” throughout. Also, in the data set with BT-549, the Activity entry was “Non-toxic”. Besides, the selectivity ratio in data set [1] is above 14; in [2], above 21.6. Further, the results for the IC50 in the data set on Plasmodium falciparum [4] and in the data set on Plasmodium falciparum [5] were 670 nM and 1030 nM, respectively.

On to `CCc1ccc(C2OOC(c3ccc(CC)cc3)OO2)cc1` (stereo not drawn), for which the Activity result (with SK-MEL; in the data set with SK-OV-3; with KB; in data set [6]; in the data set with Vero [7]; in the data set with Vero [3]) was “Non-toxic” throughout. Besides, the Activity result in the data set with BT-549 is reported as “Non-toxic”. Further, the selectivity ratio in data set [1] and in data set [2] was above 15.9 each time. The same compound showed an IC50 with Plasmodium falciparum [4] of 990 nM.

For `Cc1ccc(C2OOC(c3ccccc3C)OO2)cc1` (stereo not drawn), the selectivity ratio in data set [1] is above 7.9; in [2], above 5.7. In the data set on Vero [3], the Activity result was “Non-toxic”. In addition, the IC50 in the data set on Plasmodium falciparum [4] was found to be 3050 nM; in the data set on Plasmodium falciparum [5], 2200 nM.

As for `Cc1cccc(C2OOC(c3ccccc3C)OO2)c1` (stereo not drawn), the selectivity ratio is above 12.9 in data set [1] and above 17 in [2]. For the same compound, the Activity result with Vero [3] is “Non-toxic”. The IC50 with Plasmodium falciparum [4] was 1030 nM; in the data set with Plasmodium falciparum [5], 1360 nM.

With `COc1ccc(C2OOC(c3ccc(C(C)C)cc3)OO2)cc1` (stereo not drawn), the selectivity ratio is above 2.6 in data set [1] and above 1.9 in data set [2]. Besides, the Activity entry in the data set on Vero [3] is reported as “Non-toxic”. In addition, the IC50 in the data set with Plasmodium falciparum [4] was found to be 7900 nM; with Plasmodium falciparum [5], 5690 nM.

As for `CCc1ccc(C2OOC(c3ccc(C(C)(C)C)cc3)OO2)cc1` (stereo not drawn), the selectivity ratio in data set [1] is above 4; in [2], above 2.6. Moreover, the Activity entry in the data set with Vero [3] is given as “Non-toxic”. Also, the values for the IC50 in the data set with Plasmodium falciparum [4] and with Plasmodium falciparum [5] were 5480 nM and 3650 nM, respectively.

As for `CCCc1ccc(C2OOC(c3ccc(C)cc3)OO2)cc1` (stereo not drawn), the selectivity ratio in data set [1] was above 14.9; in [2], above 7.9. For the same compound, in the data set with Vero [3], the Activity result is listed as “Non-toxic”. Besides, the IC50 is 1990 nM in the data set on Plasmodium falciparum [4] and 1060 nM with Plasmodium falciparum [5].

For the compound `Cc1ccc(C2OOC(c3ccc(C=O)cc3)OO2)cc1` (stereo not drawn), the Activity result with Vero [3] is recorded as “Non-toxic”.

For `CCCc1ccc(C2OOC(c3ccc(OC)cc3)OO2)cc1` (stereo not drawn), the selectivity ratio in data set [1] is above 22.7; in data set [2], above 15.8. The Activity entry in the data set with Vero [3] was “Non-toxic”. Moreover, the IC50 is 940 nM in the data set on Plasmodium falciparum [4] and 660 nM with Plasmodium falciparum [5].

Regarding `CCCc1ccc(C2OOC(c3ccc(C(C)C)cc3)OO2)cc1` (stereo not drawn), the selectivity ratio in data set [1] is above 18.3; in data set [2], above 15.4. Besides, the Activity entry with Vero [3] was “Non-toxic”. The IC50 in the data set on Plasmodium falciparum [4] stood at 960 nM; in the data set on Plasmodium falciparum [5], 800 nM.

As for `CCc1ccc(C2OOC(c3cccc(C)c3)OO2)cc1` (stereo not drawn), the selectivity ratio in data set [1] was above 29.8; in [2], above 47.6. Further, the Activity entry in the data set on Vero [3] is given as “Non-toxic”. The IC50 with Plasmodium falciparum [4] amounted to 350 nM; in the data set on Plasmodium falciparum [5], 560 nM.

In the case of `CCc1ccc(C2OOC(c3ccc(C(C)C)cc3)OO2)cc1` (stereo not drawn), the selectivity ratio was above 26.4 in [1] and above 34 in data set [2]. The Activity entry with Vero [3] is reported as “Non-toxic”. Moreover, the values for the IC50 in the data set with Plasmodium falciparum [4] and with Plasmodium falciparum [5] were 450 nM and 570 nM, respectively.

For the compound `Cc1ccc(C2OOC(c3ccccc3)OO2)cc1` (stereo not drawn), the selectivity ratio in [1] is above 17; in [2] it was above 19.8. Moreover, the Activity entry with Vero [3] is “Non-toxic”. Further, the IC50 in the data set on Plasmodium falciparum [4] stood at 930 nM; with Plasmodium falciparum [5] it was 1080 nM.

Take `COc1ccc(C2OOC(c3cccc(C)c3)OO2)cc1` (stereo not drawn): the selectivity ratio in data set [1] was above 26.4; in data set [2], above 39.7. Further, the Activity entry in the data set on Vero [3] is given as “Non-toxic”. The IC50 in the data set on Plasmodium falciparum [4] was 420 nM; in the data set on Plasmodium falciparum [5], 620 nM.

`Cc1ccc(C2OOC(c3cccc(C)c3)OO2)cc1` (stereo not drawn): the results for the selectivity ratio in data set [1] and in data set [2] were above 17 and above 25.1, respectively. In the data set on Vero [3], the Activity result is “Non-toxic”. The values for the IC50 with Plasmodium falciparum [4] and in the data set with Plasmodium falciparum [5] were 670 nM and 1030 nM, respectively.

Consider `Cc1cccc(C2OOC(c3ccccc3)OO2)c1` (stereo not drawn), for which the selectivity ratio was above 39.7 in data set [1] and above 36.8 in [2]. Further, the Activity entry in the data set with Vero [3] is reported as “Non-toxic”. Besides, the IC50 in the data set on Plasmodium falciparum [4] came to 500 nM; with Plasmodium falciparum [5], 460 nM.

For the compound `CCCc1ccc(C2OOC(c3ccc(C(C)(C)C)cc3)OO2)cc1` (stereo not drawn), the selectivity ratio is above 5.3 in data set [1] and above 3.4 in data set [2]. For the same compound, the Activity entry in the data set on Vero [3] was “Non-toxic”. Besides, the IC50 was found to be 4090 nM with Plasmodium falciparum [4] and 2630 nM in the data set with Plasmodium falciparum [5].

As to `COc1ccc(C2OOC(c3ccc(C(C)(C)C)cc3)OO2)cc1` (stereo not drawn), the selectivity ratio in data set [1] was above 22.7; in data set [2], above 26.4. In addition, the Activity result in the data set on Vero [3] is on record as “Non-toxic”. Besides, the results for the IC50 with Plasmodium falciparum [4] and in the data set with Plasmodium falciparum [5] were 540 nM and 640 nM, respectively.

`CC(C)c1ccc(C2OOC(c3ccc(C(C)(C)C)cc3)OO2)cc1` (stereo not drawn): the results for the selectivity ratio in [1] and in data set [2] were above 1.5 and above 1, respectively. Besides, in the data set with Vero [3], the Activity result was “Non-toxic”. Also, the IC50 in the data set on Plasmodium falciparum [4] amounted to 13900 nM; in the data set with Plasmodium falciparum [5], 9340 nM.

In the case of `C[C@@H]1CC[C@H]2[C@@H](C)C(=O)O[C@@H]3O[C@@]4(C)CC[C@@H]1[C@]32OO4` [ARTEMISININ], the figures for the selectivity ratio in [1] and in data set [2] were above 1400 and above 476, respectively. The Activity entry with Vero [3] was “Non-toxic”. In addition, the IC50 with Plasmodium falciparum [5] was 15 nM.

`CCN(CC)CCCC(C)Nc1ccnc2cc(Cl)ccc12` (stereo not drawn) [CHLOROQUINE]: in the data set with Vero [3], the Activity result was “Non-toxic”.

(Values after ChEMBL document CHEMBL1152414, “Synthesis, antimalarial activity and cytotoxicity of substituted 3,6-diphenyl-[1,2,4,5]tetraoxanes” (Bioorg Med Chem, 2009).)
